Measurements: ChEMBL document CHEMBL1158958, “Studies on inhibitors of skin tumor promotion, IX. Neolignans from Magnolia officinalis” (J Nat Prod, 1991)

How the values were obtained:
Raji [1] = assay: Inhibition of 12-O-tetradecanoylphorbol-13-acetate-induced EBV-early antigen activation in human Raji cells at 1000 molar ratio after 48 hrs relative to TPA; assay type: cell-based; design: scale not given: the % may be the effect or the level left; conditions: human gammaherpesvirus 4
Summary of the method: (§1)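 Raji indicator cells kept 48 h at 37° in 1 ml medium with n-butyric acid (4 mM, co-inducer), TPA (20 ng/ml, […]) and test compound in DMSO, dosed as mol ratio to TPA. EA-positive cells were found by indirect immunofluorescence on smears with high-titer EBV-positive NPC patient sera. At least 500 cells counted per assay, repeated twice. Induction is expressed relative to the butyric acid+TPA positive control (100%).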

Raji [2] = assay: Inhibition of 12-O-tetradecanoylphorbol-13-acetate-induced EBV-early antigen activation in human Raji cells at 500 molar ratio after 48 hrs relative to TPA; assay type: cell-based; design: scale not given: the % may be the effect or the level left; conditions: human gammaherpesvirus 4; summary of the method: as §1
Raji [3] = assay: Inhibition of 12-O-tetradecanoylphorbol-13-acetate-induced EBV-early antigen activation in human Raji cells at 100 molar ratio after 48 hrs relative to TPA; assay type: cell-based; design: scale not given: the % may be the effect or the level left; conditions: human gammaherpesvirus 4; summary of the method: as §1
Raji [4] = assay: Inhibition of 12-O-tetradecanoylphorbol-13-acetate-induced EBV-early antigen activation in human Raji cells at 10 molar ratio after 48 hrs relative to TPA; assay type: cell-based; design: scale not given: the % may be the effect or the level left; conditions: human gammaherpesvirus 4; summary of the method: as §1
Raji [5] = assay: Inhibition of 12-O-tetradecanoylphorbol-13-acetate-induced EBV-early antigen activation in human Raji cells at 1 molar ratio after 48 hrs relative to TPA; assay type: cell-based; design: scale not given: the % may be the effect or the level left; conditions: human gammaherpesvirus 4; summary of the method: as §1
[6] = Cytotoxicity against human Raji cells assessed as cell viability at 1000 molar ratio; assay type: cell-based; conditions: read-out: Activity
Summary of the method: (§2)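 Raji cell viability read in the same EBV-EA run: 48 h at 37° with n-butyric acid (4 mM) and TPA ([…]) plus test compound in DMSO, dosed as mol ratio to TPA. Viability is given alongside the relative EA activation values.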

[7] = Cytotoxicity against human Raji cells assessed as cell viability at 500 molar ratio; assay type: cell-based; conditions: read-out: Activity; summary of the method: as §2
[8] = Cytotoxicity against human Raji cells assessed as cell viability at 100 molar ratio; assay type: cell-based; conditions: read-out: Activity; summary of the method: as §2
[9] = Cytotoxicity against human Raji cells assessed as cell viability at 10 molar ratio; assay type: cell-based; conditions: read-out: Activity; summary of the method: as §2
[10] = Cytotoxicity against human Raji cells assessed as cell viability at 1 molar ratio; assay type: cell-based; conditions: read-out: Activity; summary of the method: as §2
Mus musculus = assay: Inhibition of DMBA-induced/TPA-promoted carcinogenesis in ICR mouse assessed as reduction of skin papillomas per mouse at 85 nmol administered twice weekly after 1 week of initiation measured after 20 weeks; assay type: functional; design: scale not given: the % may be the effect or the level left
Summary of the method: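 Female ICR mice, 7 weeks old, 15 per group, had shaved backs. They were initiated with DMBA (100 µg, […]) in Me2CO, then promoted from 1 week later with TPA (1 µg, […]) in Me2CO twice weekly, with test agent given with TPA. Papilloma incidence and average papillomas per mouse were scored against the TPA-alone control.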

Row | Compound | Activity (Raji [1]) [%] | Activity (Raji [2]) [%] | Activity (Raji [3]) [%] | Activity (Raji [4]) [%] | Activity (Raji [5]) [%] | viability at 1000 molar ratio [6] [%] | viability at 500 molar ratio [7] [%] | viability at 100 molar ratio [8] [%] | viability at 10 molar ratio [9] [%] | viability at 1 molar ratio [10] [%] | Activity (Mus musculus) [%]
1 | CC1=CC[C@H](C(C)C)C=C1 [ALPHA-PHELLANDRENE] | 78.5 | 93.7 | 100 | 100 | 100 | > 80 | > 80 | > 80 | > 80 | > 80 | 
2 | C=C1CCC[C@]2(C)CC[C@@H](C(C)(C)O)C[C@@H]12 [BETA-EUDESMOL] | 40.1 | 68.9 | 83.8 | 100 | 100 | > 80 | > 80 | > 80 | > 80 | > 80 | 
3 | C=CCc1ccc(O)c(-c2ccc(O)c(CC=C)c2)c1 [HONOKIOL] | 0 | 18.5 | 69.4 | 90.1 | 100 | 60 | > 80 | > 80 | > 80 | > 80 | 
4 | C=CCc1ccc(O)c(-c2cc(CC=C)ccc2O)c1 [MAGNOLOL] | 0 | 0 | 31.2 | 56.9 | 94.4 | 70 | > 80 | > 80 | > 80 | > 80 | 40
5 | C=CCc1ccc(O)c(-c2cc(CC=C)cc(C3C=C(C)CC[C@@H]3C(C)C)c2O)c1 (stereo partly specified) [MONOTERPENYL MAGNOLOL] | 11.6 | 20.9 | 82.6 | 100 | 100 | 60 | > 80 | > 80 | > 80 | > 80 | 
